Assay outcomes as filed in PubChem BioAssay.
PRMT1 inh = PRMT1 methyltransferase inhibitors, primary screen, biochemical, fluorescence polarization | AID 652257, 2013 | Protein arginine N-methyltransferase 1 (Homo sapiens), Q99873 | recombinant PRMT1, activity-based probe fluorescence polarization | inhibition, % at 2.79 µM | 370,000 tested, 1.3% active;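 active = inhibition above about 21% made by adding two undisclosed values, limit read from the data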
ABHD4 inh = ABHD4 inhibitors, primary screen, biochemical, fluorescence polarization, mouse | (Lyso)-N-acylphosphatidylethanolamine lipase (Mus musculus), Q8VD66 | purified mABHD4, FP-Rh probe fluorescence polarization | inhibition, % at 8.92 µM | 370,000 tested, 0.54% active | AID 720543, 2013;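 active = inhibition exceeding the mean over every tested compound plus 3 SD, cut at about 30% in these data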;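 note: 0% = plate median of compound wells and 100% = S159A mutant with DMSO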
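Assay system: mouse ABHD4 enzyme, wild type / Also added: fluorescent activity-based probe FP-Rh / Doses: single nominal dose of 8.92 µM, 0.89% DMSO final / Timing: 45 min compound pre-incubation plus 60 min probe step, 25 °C / Signal: FP readout, ex 525 nm / em 598 nm / Control set: S159A mutant/DMSO as 100%, compound-well median as 0%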
SIAE inh = human SIAE inhibitors, primary screen, biochemical, fluorescence polarization, FP-Rh probe, 1536-well HTS | inhibition, % at 9.66 µM | AID 1053197, 2014 | 370,000 tested, 0.69% active | SIAE FP-Rh probe binding;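 active = inhibition above a cutoff: mean of compounds within the control limits plus 3 SD of those, cut at about 17% in these data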;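 note: 0% = plate median of compound wells and 100% = probe without SIAE protein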
TCR CD3 inh = inhibitors of human TCR-CD3 interaction, primary screen, biochemical, fluorescence, TAMRA-labeled TCR probe. T-cell receptor (TCR). inhibition, % at 9.4 µM. 360,000 tested, 0.37% active; in the data active = inhibition above about 19%;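 note: recombinant mutant TCR 2C K166C tagged with TAMRA read by polarization; 0% = receptor in buffer alone and 100% = receptor with positive control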
HTRA1 inh = HTRA1 serine protease inhibitors, primary screen, biochemical, fluorescence polarization, HTS; recombinant HTRA1, FP-rhodamine activity-based probe; 340,000 tested, 0.5% active; Q92743; AID 504803, 2011; inhibition, % at 5.96 µM; in the data active = inhibition above about 36%;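 note: 0% = enzyme with DMSO and 100% = wells lacking enzyme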
PAD4 FP inh = human PAD4 inhibitors, primary screen, biochemical, fluorescence polarization, 1536-well format. recombinant PAD4, RCA probe fluorescence polarization. inhibition, % at 6.36 µM. 330,000 tested, 0.41% active. AID 485272, 2010;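 active = percent inhibition above a cutoff equal to the mean of all tested compounds plus 3 SD, cut at about 15% in these data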;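 note: 0% = PAD4 with RCA probe and DMSO and 100% = probe without PAD4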
Target sequence (Q9UM07 whole entry, looked up): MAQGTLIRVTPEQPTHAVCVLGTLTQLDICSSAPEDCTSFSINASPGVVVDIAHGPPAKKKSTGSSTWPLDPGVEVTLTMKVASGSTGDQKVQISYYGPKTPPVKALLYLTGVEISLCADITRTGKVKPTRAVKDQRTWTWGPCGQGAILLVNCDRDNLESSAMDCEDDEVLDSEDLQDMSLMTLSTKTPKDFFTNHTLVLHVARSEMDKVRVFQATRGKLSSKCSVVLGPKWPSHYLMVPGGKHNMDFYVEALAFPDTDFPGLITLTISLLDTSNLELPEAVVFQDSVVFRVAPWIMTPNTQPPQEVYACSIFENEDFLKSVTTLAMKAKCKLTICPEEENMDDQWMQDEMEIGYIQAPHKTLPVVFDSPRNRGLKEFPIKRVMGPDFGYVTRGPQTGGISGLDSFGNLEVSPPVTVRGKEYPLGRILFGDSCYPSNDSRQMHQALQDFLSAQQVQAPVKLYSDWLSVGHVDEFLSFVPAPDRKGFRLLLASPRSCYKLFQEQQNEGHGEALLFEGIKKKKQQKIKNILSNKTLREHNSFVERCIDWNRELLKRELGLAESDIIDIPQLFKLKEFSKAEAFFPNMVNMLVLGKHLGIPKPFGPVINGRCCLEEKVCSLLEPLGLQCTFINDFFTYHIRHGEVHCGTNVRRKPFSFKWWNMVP
SIAE confirm = human SIAE inhibitors, retest, confirmation, biochemical, fluorescence polarization, FP-Rh probe, triplicate; shares compounds with SIAE inh; SIAE FP-Rh activity-based probe; inhibition, % at 9.66 µM; 2,300 tested, 13% active; AID 1117263, 2014;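 active = mean inhibition of the replicates above the hit cutoff set in the primary screen, cut at about 17% in these data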;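 note: 0% = SIAE with DMSO and probe and 100% = probe without SIAE; inhibitors lower polarization as more probe stays unbound to SIAE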
* = called active by the depositor; . = no result given. An excerpt weighted towards active compounds, which were near 2.9% of everything screened.

SMILES	PRMT1 inh	ABHD4 inh	SIAE inh	TCR CD3 inh	HTRA1 inh	PAD4 FP inh	SIAE confirm
COc1ccc(-n2nc3ccc(N)cc3n2)cc1Cl	9.7	-18.5	72.1*	3.4	-0.4	-3.8	-0.2
COc1ccc(OC)c(S(=O)(=O)n2c(CN3CCOCC3)nc3ccccc32)c1	9.2	1.1	-2.7	.	.	.	.
Cc1cc(NS(=O)(=O)c2ccc(NC(=O)Cc3ccc(Cl)c(F)c3)cc2)no1	1.5	-4.2	-1.1	.	.	.	.
c1cc2c(cc1-c1cnc3n1CCC3)OCCO2	-0.6	-0.2	17.3*	-4.2	2.0	2.5	-4.2
O=C(CNS(=O)(=O)c1cccc(Br)c1)NCCCc1ccccc1	0.8	-5.4	20.4*	-0.8	-4.6	-3.2	-9.3
O=C(Oc1cccc2c(O)cccc12)c1ccco1	6.9	23.6	17.8*	3.0	24.2	.	-1.9
C=C(C)c1cccc(C(C)(C)NC(=O)Nc2ccc(C(C)=O)cc2)c1	4.6	-26.3	-11.1	0.3	-21.4	-1.9	.
COC(=O)CSc1nc2ccc(N)cc2s1	1.0	7.9	18.1*	-4.2	5.8	0.3	5.8
Cc1cc(C(=O)NC2CCC(C)CC2)c(C)o1 (centres undefined)	-0.1	5.8	4.7	1.2	-3.0	-1.1	.
Cc1ccsc1C=Nn1c(-c2n[nH]c3c2CCC3)n[nH]c1=S	9.6	1.2	11.1	.	.	.	.
CN1CC=C(c2ccccc2)N(c2ccc(Cl)cc2)C1=O	-3.3	-1.9	-0.1	.	.	.	.
CCOC(=O)C(C)N1CC(=O)N(c2ccccc2)C1=O (centres undefined)	-0.9	-1.5	17.6*	4.8	0.3	-1.2	2.4
O=C(N[C@H](Cc1ccccc1)C(=O)N1CCN(CC(=O)N2CCCC2)CC1)[C@H]1O[C@@H](n2ccc(=O)[nH]c2=O)[C@H](O)[C@@H]1O	1.3	-1.0	47.2*	3.0	.	.	42.9*
C[C@@H]1C[C@H](O)CCCCCC(=O)Cc2cc(O)cc(O)c2C(=O)O1	-1.1	-2.7	1.8	.	.	.	.
Cc1ccn2cc(-c3ccc(Br)cc3)nc2c1	-0.7	2.9	17.2*	6.6	-7.2	-1.7	-1.0
CN(C(=O)c1ccc(N2CCOCC2)c([N+](=O)[O-])c1)C1CCCCC1	-4.4	2.0	17.1*	1.0	8.1	2.0	2.1
O=C(C(=O)N1CCC(CNS(=O)(=O)c2cccc(C(F)(F)F)c2)CC1)c1cc2ccccc2o1	0.5	-4.2	-7.3	-1.4	.	.	.
COc1ccc(S[C@]2(C(=O)N3CCOCC3)CC(=O)N(c3ccc(Cl)cc3)[C@@H]2c2ccc(OC)cc2)cc1	4.8	-15.5	-5.2	.	.	.	.
CC(C)(C)c1ccc(OCCNC(=S)Nc2ccccc2)cc1	-2.3	-24.3	17.3*	7.2	-45.5	0.8	-11.0
C/C(=N\NC(=O)Cc1cccn1C)c1ccco1	-0.3	8.4	7.7	-0.1	0.4	-0.8	.
Cc1ccc(S(=O)(=O)Cc2ccc(C(=O)NCc3cccs3)o2)cc1	-0.8	-0.7	69.4*	-1.5	4.8	-1.1	-11.4
C[C@@H]1CN(c2ccc(N3CCN(C(=O)OC(C)(C)C)C[C@H]3C)cc2C#N)CCN1Cc1ccccc1	9.7	-15.3	1.9	1.9	.	.	.
Cc1ccc(C)c(OCCC(=O)OCC(=O)N(C)c2c(N)n(Cc3ccccc3)c(=O)[nH]c2=O)c1	-3.9	-6.3	17.6*	7.6	-8.8	4.0	3.5
COc1ccc(NC(=O)/C=C/c2cc(OC)c(OC)c(OC)c2)cn1	-1.1	4.3	21.3*	2.0	3.3	-4.0	3.0
CCCCCCC[C@H](N)[C@H](O)C(=O)N(C)[C@@H](CCS(C)=O)C(=O)N[C@@H](Cc1ccc(O)cc1)C(=O)O (some centres undefined)	3.0	1.4	2.3	.	.	.	.
SMILES	PRMT1 inh	ABHD4 inh	SIAE inh	TCR CD3 inh	HTRA1 inh	PAD4 FP inh	SIAE confirm
COc1cc(/C=N/NC(=O)C2COc3ccccc3O2)ccc1O (centres undefined)	4.0	2.6	20.0*	-0.2	2.8	0.8	7.9
COc1ccccc1NC(=O)c1cc2c(CO)cnc(C)c2oc1=Nc1cc(OC)c(OC)c(OC)c1	-0.9	4.5	18.5*	-1.1	0.2	-1.8	5.0
CC(C)N1CCC(C)(C(=O)Nc2ccc(-n3cccc3)cc2)C1 (centres undefined)	-1.1	1.4	17.3*	-6.9	.	.	-4.4
O=c1c2ccccc2ncn1Cc1ccc(Cl)c(Cl)c1	1.0	-16.7	-9.2	5.6	-9.2	2.1	.
CCOc1ccc(N=CC2=C(O)CC(c3ccco3)CC2=O)cc1 (centres undefined)	-1.0	1.4	5.9	6.4	-6.9	-5.9	.
COc1ccc(-c2[nH]c(-c3ccc4c(c3)OCO4)nc2-c2ccccc2)cc1	-1.4	15.1	21.4*	0.2	18.3	-3.9	4.1
CN(C(=O)[C@@H](C1CC1)[C@@H](O)c1ccc2ccccc2c1)c1ccccc1	-5.3	-5.9	-1.3	.	.	.	.
Cn1c(=O)c2[nH]c(SCC(=O)N3CCN(c4cccc(C(F)(F)F)c4)CC3)nc2n(C)c1=O	1.0	1.1	2.3	.	.	.	.
CCC(=O)N1CCC(C)(C(=O)Nc2ccc(OC)c(OC)c2)C1 (centres undefined)	6.1	7.4	18.2*	-2.7	.	.	4.1
Cc1ccc(NS(=O)(=O)c2cc(C(=O)NCc3ccncc3)ccc2C)cc1	-1.4	3.0	-3.0	-7.0	-4.9	.	.
COc1ccc(-c2nnc(SCC(=O)N/N=C\C=C/c3ccco3)n2-c2ccc(C)cc2)cc1	19.2	-1.1	-7.0	.	.	.	.
CC(OC(=O)c1ccc(Cl)nc1)C(=O)NC1CCCC1 (centres undefined)	-0.1	0.0	19.1*	-5.4	-1.1	2.4	-1.9
Cc1[nH]n(-c2ccc(Br)cc2)c(=O)c1/C=N/NC(=O)c1ccccc1	2.2	8.3	17.3*	4.1	14.4	.	1.9
CC(C)[C@H](CO)NC(=O)[C@H]1O[C@@H](n2ccc(=O)[nH]c2=O)[C@H](O)[C@@H]1O	-5.0	-2.6	69.8*	-2.5	.	.	55.0*
COC[C@H]1CCCN1c1ccc2c(c1)O[C@H]1CCN(C1)S2(=O)=O	6.0	-3.9	0.8	.	.	.	.
Cc1cc2nc3ccc(=[N+](C)C)cc-3sc2cc1N	.	.	.	.	28.5	.	.
